Each structure is given as a SMILES string. Hit rate of the full screen: of about 320,000 compounds, about 380 (0.12%) were called active.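 The calls were made as follows: active = percent inhibition above the cutoff of mean plus 3 SD of all tested compounds, set per screening campaign (cut at about 20% in these data); inactive = the rest.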 The full list was thinned out, with actives kept by preference.

Photoreceptor-specific nuclear receptor (Homo sapiens), sequence (Q9Y5X4 whole entry, looked up): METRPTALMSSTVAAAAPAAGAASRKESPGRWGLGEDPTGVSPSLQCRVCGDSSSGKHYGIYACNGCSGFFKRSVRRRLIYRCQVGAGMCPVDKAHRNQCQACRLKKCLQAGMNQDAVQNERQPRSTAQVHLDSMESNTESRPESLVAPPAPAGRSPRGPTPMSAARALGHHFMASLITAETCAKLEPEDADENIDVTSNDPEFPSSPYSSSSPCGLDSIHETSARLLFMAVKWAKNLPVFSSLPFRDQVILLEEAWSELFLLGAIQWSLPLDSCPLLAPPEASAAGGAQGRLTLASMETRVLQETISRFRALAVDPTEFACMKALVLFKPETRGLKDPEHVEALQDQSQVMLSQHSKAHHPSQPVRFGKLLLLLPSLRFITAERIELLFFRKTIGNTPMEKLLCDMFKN

The experiment concerns the target Photoreceptor-specific nuclear receptor (Homo sapiens) (UniProt Q9Y5X4). The experiment is described as follows: inhibitors of NR2E3-RetCOR corepressor binding, primary screen, NR2E3 agonist project, biochemical, TR-FRET, GST-NR2E3, biotin-RetCOR (AID 2300).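 Also: 0% = DMSO wells and 100% = biotin wells as full block of FRET.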 To be noted: 1536-well, at 4.78 µM, stronger effect = higher value. The method in brief: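 System: GST-NR2E3 and biotin-RetCOR proteins; probe or stimulus: 7 nM biotin-RetCOR; doses: compound at 4.8 µM, single dose; schedule: Compound–protein incubation for 5 h at 4 °C; detection: time-resolved FRET; read-out: percent inhibition; controls: biotin wells as high control, 0.6% DMSO wells as low control; format: 1536-well plates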
For the compound `Cc1ccc(CN2CCN(c3ccccc3Cl)CC2)o1`, the inhibition of corepressor binding is 0.07% (inactive).
With `CN(C(=O)CN1C(=O)NC(C)(CCc2ccccc2)C1=O)c1ccccc1` (centres undefined), the inhibition of corepressor binding was 3.26% (inactive).
For `O=C(CCCCO)c1ccc(O)c(Cl)c1` the value was -2.2% (inactive).
Turning to `CCOC(=O)N1CCC(=NNC(N)=O)CC1`, the inhibition of corepressor binding is 0.68% (inactive).
Regarding `COc1cc2[nH]c(=S)n(CCN3CCCCC3C)c(=O)c2cc1OC` (centres undefined), the inhibition of corepressor binding was 0.84% (inactive).
For the compound `COc1ccc(C(C(=O)NC2CCCCC2)N(C(=O)CCl)c2ccccc2Cl)cc1` (centres undefined), the inhibition of corepressor binding is 3.2% (inactive).
Next, `O=C1NC(c2ccccc2)=NC1(Nc1ccccn1)C(F)(F)F` (centres undefined): 0.74% (inactive).
Next, `O=C(COC(=O)c1ccc(F)cc1F)Nc1ncccn1`: 8.41% (inactive); `O=C(Nc1nccs1)C1CCN(S(=O)(=O)c2ccc(Cl)c(C(F)(F)F)c2)CC1`: 5.22% (inactive); `CCOC(=O)c1c(NC(=O)CN2C(=O)NC3(CCC(C)CC3)C2=O)sc(C)c1CC` (centres undefined): 1.08% (inactive).
On to `Cc1ccc2c(c1)N(CC(=O)N1CCC(C)CC1)C(=O)c1cccnc1O2`, for which the inhibition of corepressor binding is 3.77% (inactive).
On to `COc1cc(C(=O)NCC(c2ccco2)N2CCCC2)ccc1OCc1ccccc1` (centres undefined), for which the inhibition of corepressor binding was 2.49% (inactive).
For the compound `CCOC(=O)c1ccc(NC(=S)N2CCCC2)cc1`, the inhibition of corepressor binding was 0.82% (inactive).
For `O=C(C(Cc1ccccc1)n1cccc1)N1CCN(C2CCCCC2)CC1` (centres undefined) the value was -0.53% (inactive); for `ONC(=Nc1ccccc1)c1ccccc1Cl`, -0.75% (inactive).
For `C/C(=N/O)c1ccc(N2C(=O)C3C4C=CC(C3C2=O)C2C3C(=O)N(c5ccc(/C(C)=N/O)cc5)C(=O)C3C42)cc1` (centres undefined) the value was -3.35% (inactive).
For `O=C1C(=O)N(CCN2CCOCC2)C(c2cccc(Cl)c2)/C1=C(/O)c1ccc2c(c1)OCO2` (centres undefined) the value was 31.6% (active); for `CC1(C)C2CCC1(CS(=O)(=O)NCCc1c[nH]c3ccccc13)C(=O)C2` (centres undefined), -2.06% (inactive).
Take `COc1ccc(C)cc1S(=O)(=O)NCCc1ccccc1`: the inhibition of corepressor binding is 2.48% (inactive).
On to `CN(C(=O)CSc1nnc(-c2ccc(C(C)(C)C)cc2)n1C)C1CCS(=O)(=O)C1` (centres undefined), for which the inhibition of corepressor binding is -0.57% (inactive).
For `CCc1ccnc(NS(=O)(=O)c2ccc3c(c2)OCCO3)c1` the value was -3.2% (inactive); for `O=C(/C=C/c1cccc([N+](=O)[O-])c1)NCCSCc1ccco1`, 0.28% (inactive).
For `CCOc1ccccc1Nc1ccc(C(=O)O)cc1[N+](=O)[O-]` the value was 0.59% (inactive).
Turning to `CC(=O)N=c1ncn(CC(COC(C)=O)OC(C)=O)c2nc[nH]c12` (centres undefined), the inhibition of corepressor binding was 0.37% (inactive).
As for `FC(F)Oc1ccccc1NC(=S)Nc1cccc(Cl)c1Cl`, the inhibition of corepressor binding is 3.12% (inactive).
In the case of `Cc1cccc(NC(=O)c2sc3nc(N4CCOCC4)c4c(c3c2N)CCCC4)c1`, the inhibition of corepressor binding was 27.8% (active).
On to `CCc1ccc(S(=O)(=O)Nc2cc3c(cc2N2CCCCC2)n(C)c(=O)c(=O)n3C)cc1`, for which the inhibition of corepressor binding was -2.2% (inactive).
In the case of `O=C(NNC(=O)C1CCC1)c1ccccc1`, the inhibition of corepressor binding was 3.19% (inactive).
For the compound `COC(=O)C1(C)NC(c2ccccc2OC)C2C(=O)N(c3ccccc3)C(=O)C21` (centres undefined), the inhibition of corepressor binding was 1.42% (inactive).
For `CC1C(=O)Nc2ccccc2N1C(=O)c1c(F)cccc1F` (centres undefined) the value was 0.31% (inactive).
Take `CC(C)CN(C(=O)CSc1nncn1C)C1CCS(=O)(=O)C1` (centres undefined): the inhibition of corepressor binding was 2.15% (inactive).
For `O=C(Cn1cncn1)N/N=C/c1c2ccccc2cc2ccccc12` the value was -7.82% (inactive); for `Cc1ccccc1C(CC(=O)c1cccs1)C(C#N)C#N` (centres undefined), 3.7% (inactive); for `CCCOC(=O)c1c(NC(=O)c2cnn3c2NC(c2ccccc2)CC3C(F)(F)F)sc2c1CCCC2` (centres undefined), 0.87% (inactive).
For `CC(NC(=O)c1ccc(S(=O)(=O)Nc2ccccc2)cc1)c1ccc(S(N)(=O)=O)cc1` (centres undefined), the inhibition of corepressor binding was 2.43% (inactive).
For `C/C(=C\c1ccco1)CN1CCC(N2CCC(C(=O)N3CCOCC3)CC2)CC1` the value was -0.38% (inactive); for `Cc1ccc(Sc2ccncc2S(N)(=O)=O)cc1`, 0.79% (inactive); for `O=C(COc1ccc2c3c(c(=O)oc2c1)CCCC3)NCC(O)c1ccccc1` (centres undefined), 1.28% (inactive).
Next, `O=C(CCN1C(=O)c2ccncc2C1=O)Nc1cc(F)ccc1F`: -0.36% (inactive); `Cc1ccn(C(CC(=O)c2ccc(Br)cc2)C(=O)O)n1` (centres undefined): 0.75% (inactive).
Consider `O=C(NCCCNC(=O)NC1CCCCC1)NC1CCCCC1`, for which the inhibition of corepressor binding is 1.65% (inactive).
For `COc1cc2[nH]c(=S)n(Cc3ccc(C)o3)c(=O)c2cc1OC` the value was 23.2% (active).
On to `C[C@@H](NC(=O)c1nc[nH]c1C(=O)N1CCN(C(=O)OC(C)(C)C)CC1)c1ccccc1`, for which the inhibition of corepressor binding was 0.22% (inactive).
As for `COc1cc(C(F)(F)F)c(C(=O)N(C)c2ccc(Cl)cc2)cn1`, the inhibition of corepressor binding was -2.07% (inactive).
